Bioassay records as filed in PubChem BioAssay.
An excerpt weighted towards active compounds, which were near 1.8% of everything screened.
MC4R ag barr – MC4R agonists recruiting beta-arrestin, primary screen, cell-based, luminescence, agonist arm of biased-ligand search; activation, % at 8.9 µM; AID 540308, 2011; 360,000 tested, 0.98% active; U2OS MC4R beta-arrestin complementation; percent of melanotan II response, DMSO zero; Melanocortin receptor 4 (Homo sapiens), P32245;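 active = activation above a per-plate cutoff, the mean activation of sample wells on that plate plus 3 SD, cut at about 8% in these data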
TLR9-MyD88 inh – inhibitors of TLR9-MyD88 association in cells, primary screen, cell-based, CHO, BLA complementation, fluorescence. Toll-like receptor 9 (Homo sapiens) + Myeloid differentiation primary response protein …. CCF4 FRET ratio. inhibition, % at 4.98 µM. 340,000 tested, 0.21% active. AID 504734, 2011;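 active = inhibition above the mean over all tested compounds plus 3 SD, cut at about 21% in these data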;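 note: 0% = DMSO only wells and 100% = clavulanate BLA inhibitor control wells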
TLR4 MyD88 comp – inhibitors of TLR4-MyD88 association in cells, primary screen, cell-based, HeLa CL3-4, BLA complementation, FRET ratio | 200,000 tested, 0.18% active | HeLa CL3-4 TLR4/MyD88 BLA complementation | AID 861, 2007 | inhibition, % at 8.4 µM | Toll-like receptor 4 (Homo sapiens) + Myeloid differentiation primary response protein …; in the data active = inhibition above about 25%;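 note: 0% = vehicle and 100% = reference inhibitor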
MC4R antag cAMP – MC4R antagonists of cAMP signaling, primary screen, cell-based, TR-FRET, antagonist arm of biased-ligand search. MC4R-expressing cells, MTII-stimulated cAMP, LANCE TR-FRET. inhibition, % at 6.5 µM. 360,000 tested, 0.48% active. AID 540295, 2011;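 active = inhibition above its plate's cutoff, the mean of tested wells on that plate plus 3 SD, cut at about 29% in these data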;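 note: 0% = Melanotan II alone and 100% = Melanotan II plus saturating MCL0020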
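Material – human MC4R-expressing U2OS cells · Repeats – no replicates · Detection – TR-FRET with Eu-cAMP and labeled anti-cAMP, 671 nm · Times – compound 30 min, challenge 1 h, detection 1 h · Compound – single nominal compound dose of 6.5 µM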
NOD2-RIPK2 inh – NOD2-RIPK2 binding disruptors in cells, primary screen, fluorescence, CHO cells, BLA complementation. CCF4 ratio. 360,000 tested, 0.38% active. inhibition, % at 4.98 µM. Receptor-interacting serine/threonine-protein kinase 2 (Homo sapiens), O43353; in the data active = inhibition above about 21%;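 note: 0% = vehicle only and 100% = reference blocker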
An asterisk follows results filed as active; . = no result given.

SMILES	MC4R ag barr	TLR9-MyD88 inh	TLR4 MyD88 comp	MC4R antag cAMP	NOD2-RIPK2 inh
Fc1ccc(CCNCc2ccc(Cl)c(Cl)c2)cc1	8.7*	7	12	1	-8
C[C@]12CCC3C(CCC4=CC(O)CC[C@@]43/C=N/O)C1(O)CCC2C1=CC(=O)OC1 (stereo partly specified)	39*	-4	.	0	2
CCc1ccc(CNCCc2ccc(F)cc2)cc1	0	-2	6	3	12
COC1CCC(OC2CC(C3(C)CCC4(CC(O)C(C)C(C(C)/C=C(\C)C(=O)C(C)CC(C)C(=O)O)O4)O3)OC3(OC(C4OC(O)(CO)C(C)CC4C)CC3C)C2C)OC1C (stereo unspecified)	19*	-6	.	8	7
CC(=O)O[C@@H]1/C=C/[C@](C)(O)C[C@@H](C)C/C=C/[C@H]2[C@@H]3O[C@]3(C)[C@@H](C)[C@H]3[C@H](Cc4ccccc4)NC(=O)[C@@]312	0	.	.	14	-13
OC1/C(=C/c2ccccc2C(F)(F)F)N2CCC1CC2 (stereo unspecified)	1	0	5	9	-9
C[C@@H]1O[C@@H](O[C@H]2C[C@@H](O)[C@]3(CO)[C@H]4[C@H](O)C[C@]5(C)[C@@H](C6=CC(=O)OC6)CC[C@]5(O)[C@@H]4CC[C@]3(O)C2)[C@H](O)[C@H](O)[C@H]1O	35*	5	-4	-4	0
C[C@H]1O[C@@H](O[C@H]2[C@@H](O)C[C@H](O[C@H]3[C@@H](O)C[C@H](O[C@H]4CC[C@@]5(C)[C@H](CC[C@@H]6[C@@H]5CC[C@]5(C)[C@@H](C7=CC(=O)OC7)CC[C@]65O)C4)O[C@@H]3C)O[C@@H]2C)C[C@H](O)[C@@H]1O	.	.	-2	.	.
C[C@]12CC[C@H]3[C@@H](CC[C@]4(O)C[C@@H](O)CC[C@]34C=O)[C@@]1(O)CC[C@@H]2C1=CC(=O)OC1	27*	7	.	3	2
CC(=O)OC1CC2(O)C3CCC4CC(O)CCC4(C)C3CCC2(C)C1C1=CC(=O)OC1 (stereo unspecified)	17*	-11	.	10	7
CC(=O)OC1CC(OC2C(O)CC(OC3C(O)CC(OC4CCC5(C)C(CCC6C5CCC5(C)C(C7=CC(=O)OC7)C(O)CC65O)C4)OC3C)OC2C)OC(C)C1OC1OC(CO)C(O)C(O)C1O (stereo unspecified)	15*	-10	.	11	-8
CCN(CC)CCCOC(=O)C(OC(C)C)(c1ccccc1)c1ccccc1	6	-9	8	-3	-8
CC12CCC3C(CCC4(O)CC(O)CCC34C=O)C1(O)CCC2C1=CC(=O)OC1 (stereo unspecified)	21*	-2	.	8	-3
CC(=O)O[C@@H]1CC[C@]2(C)C3CC[C@@]4(C)C(C[C@@H](O)[C@@H]4O)C3[C@@H](OC(C)=O)C[C@H]2C1 (stereo partly specified)	2	2	.	11	-12
CCCCN=C[C@]12CCC(O)CC1(O)CCC1[C@@H]2CC[C@]2(C)[C@H](C3C=CC(=O)O3)CCC12O (stereo partly specified)	35*	-12	.	-2	-7
CC12CCC3C(CCC4(O)CC(O)CCC34C=NO)C1(O)CCC2C1=COC(=O)C1 (stereo unspecified)	26*	6	.	2	-5
CSc1ncc(CN2CCCC(C(=O)c3cccc(Cl)c3)C2)cn1 (stereo unspecified)	1	3	10	5	-1
Cc1cc2c(C(C)C)c(O)c(O)c(C=O)c2c(O)c1-c1c(C)cc2c(C(C)C)c(O)c(O)c(C=O)c2c1O	9.5*	.	-15	14	2
CCOc1cccc(=NC2CCCCC2)c2c(C)n(C)c(C)c12	7	.	.	6	-7
CCN1CC2([N+](=O)[O-])CC=C(Cl)C([N+](=O)[O-])(C1)C2 (stereo unspecified)	2	-3	-3	13	4
CC1OC(OC2C=C3CCC4C(CCC5(C)C(c6ccc(=O)oc6)CCC45O)C3(C)CC2)C(O)C(OC2OC(CO)C(O)C(O)C2O)C1O (stereo unspecified)	37*	-2	.	13	-6
COC(=O)[C@]12OC[C@]34C([C@@H](O)[C@@H]1O)[C@]1(C)CC(=O)C(O)=C(C)[C@@H]1C[C@H]3OC(=O)[C@H](O)[C@@H]24 (stereo partly specified)	-2	-6	.	-3	26*
O=[N+]([O-])O[C@H]1CO[C@H]2[C@@H]1OC[C@H]2O[N+](=O)[O-]	0	5	.	19	-3
C[C@H]1O[C@@H](OC2CC[C@]3(C=O)[C@H]4CC[C@]5(C)[C@@H](C6=CC(=O)OC6)CC[C@]5(O)[C@@H]4CC[C@]3(O)C2)CC2OC(C)(C)OC21 (stereo partly specified)	40*	-11	.	-3	-4
COc1ccc(CNCCc2c(C)[nH]c3ccc(OC(F)(F)F)cc23)c(OC)c1	5	-12	.	10	9
SMILES	MC4R ag barr	TLR9-MyD88 inh	TLR4 MyD88 comp	MC4R antag cAMP	NOD2-RIPK2 inh
CC1OC(OC2C(O)CC(OC3C(O)CC(OC4CCC5(C)C(CCC6C5CCC5(C)C(C7=CC(=O)OC7)C(O)CC65O)C4)OC3C)OC2C)CC(O)C1O (stereo unspecified)	27*	-12	.	1	-2
CSc1ncc(/C=C2/C(=O)NC(=O)N(c3ccc(Cl)cc3)C2=O)cn1	-2	3	7	6	-2
Cc1cc(Cl)nc(N)n1	1	-4	6	5	1
CCOP(=S)(OCC)SCSP(=S)(OCC)OCC	1	-15	.	4	-19
CC12CC[C@H]3[C@@H](CCC4(O)C[C@H](O)CCC34/C=N/NC(=O)c3ccccc3Cl)C1(O)CCC2C1=CC(=O)OC1 (stereo partly specified)	-1	-3	.	4	-4
Cn1cccc1C1CCCN1CC(=O)Nc1ccc(C#N)c(Cl)c1 (stereo unspecified)	-3	3	.	-3	-5
COc1ccc(CN2CCCC(C(=O)c3cccc(Cl)c3)C2)cc1 (stereo unspecified)	9.0*	-6	.	4	1
O=C1/C(=C/c2ccccc2)C[C@@]2(O)[C@H]3Cc4ccc(O)c5c4[C@@]2(CCN3CC2CC2)C1O5 (stereo partly specified)	-4	7	.	-3	35*
